Results of several laboratories.
Compare with care: the assays were run in different laboratories. Converted amounts (≈) assume the structure as drawn.
Organism: Candida albicans
Observed: microbial growth

CC(C)NCC(COc1cccc2ccccc12)OC(=O)C=Cc1ccc(O)c(O)c1 (centres unmarked)
MIC (broth dilution; SC5314): 16 µg/mL (≈ 38 µM)

Clc1ccccc1C(c1ccccc1)(c1ccccc1)n1ccnc1
MIC (MTCC183): 0.5 µg/mL (≈ 1.45 µM)

N#Cc1c(-c2ccc(Cl)cc2Cl)c(C(N)=S)c(N)n(N)c1=O
inhibition zone (well diffusion; ATCC10231; 500 µg/mL): 13 mm

Cc1nn(-c2ccccc2)c2c1C(c1ccco1)N(C(=O)c1ccncc1)N2 (centres unmarked)
MIC (MTCC183): > 100 µg/mL

Nc1ccccc1OC(=O)C=Cc1ccc(O)c(O)c1
MIC (broth dilution; SC5314): 8 µg/mL (≈ 29.5 µM)

Cc1nn(-c2ccccc2)c2c1C(c1cncs1)N(C(=O)c1ccncc1)N2 (centres unmarked)
MIC (MTCC183): > 100 µg/mL

COc1cc(Cc2cnc(N)nc2N)cc(OC)c1OC
MIC (broth dilution; SC5314): 64 µg/mL (≈ 220 µM)

CN(C)c1ccc(-c2c(C(N)=S)c(N)n(N)c(=O)c2C#N)cc1
inhibition zone (well diffusion; ATCC10231; 500 µg/mL): 17 mm

COC1=CC(=O)c2ccccc2C1=O
MIC (broth dilution; ATCC60193; 24 h): 25 µg/mL (≈ 133 µM)

Cc1c(C(N)=S)c(N)n(N)c(=O)c1C#N
inhibition zone (well diffusion; ATCC10231; 500 µg/mL): 19 mm

Cc1nn(-c2ccccc2)c2c1C(c1ccc([N+](=O)[O-])cc1)N(C(=O)c1ccncc1)N2 (centres unmarked)
MIC (MTCC183): > 100 µg/mL

C[C@@H]1[C@H](O)[C@@H](C)/C=C/C=C/C=C/C=C/C=C/C=C/C=C/[C@H](O[C@@H]2O[C@H](C)[C@@H](O)[C@H](N)[C@@H]2O)C[C@@H]2O[C@](O)(C[C@@H](O)C[C@@H](O)[C@H](O)CC[C@@H](O)C[C@@H](O)CC(=O)O[C@H]1C)C[C@H](O)[C@H]2C(=O)O
MIC (broth dilution; ATCC60193; 24 h): 2 µg/mL (≈ 2.16 µM)

O=C(C=Cc1ccc(O)c(O)c1)Oc1cccc2cccnc12
MIC (broth dilution; SC5314): 16 µg/mL (≈ 52.1 µM)

N#Cc1c(-c2ccc(OCc3ccccc3)cc2)c(C(N)=O)c(N)n(N)c1=O
inhibition zone (well diffusion; ATCC10231; 500 µg/mL): 10 mm

O=C(C=Cc1ccc(O)c(O)c1)OCc1ccccc1
MIC (broth dilution; SC5314): 64 µg/mL (≈ 237 µM)

Cc1nn(-c2ccccc2)c2c1C(c1c[nH]c3ccccc13)N(C(=O)c1ccncc1)N2 (centres unmarked)
MIC (MTCC183): 32 µg/mL (≈ 76.1 µM)

N#Cc1c(-c2ccc(Cl)cc2Cl)c(C(N)=O)c(N)n(N)c1=O
inhibition zone (well diffusion; ATCC10231; 500 µg/mL): 9 mm
